This note sets out measurements from the RNAGym collection of RNA variant scans (doi:10.1101/gad.245936.114).

Variants at the floor of the assay were thinned out. A value given as a limit tells only on which side of the number the result lay.

First the molecules themselves.
B1: tRNA (parent)
chain: CUCUCGGUAGCCAAGUUGGUUUAAGGCGCAAGACUUUAAUUUAUCACUACGAAAUCUUGAGAUCGGGCGUUCGACUCGCCCCCGGGAGAUUUUUUCCUCGAGCAA

Variants of B1 are the subject of the series. Description: nonsense suppression (GFP-seq) (ratio to wild type); higher = more function; SUP4oc tRNA, yeast GFP reporter sort-seq. In a few lines:
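Yeast carrying genome-integrated SUP4oc tRNA variants from a library with ~3% random mutations were grown in raffinose/galactose medium with 80 mg/L adenine. Each strain also carried a galactose-driven GFP ochre reporter and RFP. Cells were sorted into GFP/RFP bins, and each bin was Illumina-sequenced (phred ≥30). Nonsense suppression (GFPSEQ) is the bin median GFP/RFP, weighted by each variant's estimated cell share per bin, relative to wild-type SUP4oc; variants needed ≥100 reads and ≥30 cells.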
In the case of CUCUCGGUAGCCAAGUAUGUUUAAGGCGCAAGACUUUAAUUUAUCACUACGAAAUCUUGAGAUCGGGCGUUCGACUCGCCCCCGGGAGAUUUUUUCCUCGAGCAA [U17A G18U], the nonsense suppression is not above 0.026.
Next, CUCUCGGUAGCCAAGUAGGUUGAAGGCGCAAGACUUUAAUUUAUCACUACGAAAUCUUGAGAUCGGGCGUUCGACUCGCCCCCGGGAGAUUUUUUCCUCGAGCAA [U17A U22G]: 1.03; CUCUCGGUAGCCAAGUAGGUUUAAGGCGCAAGACUUUAAUUUAUCACUACGAAACCUUGAGAUCGGGCGUUCGACUCGCCCCCGGGAGAUUUUUUCCUCGAGCAA [U17A U55C]: 0.176.
With CUCUCGGUAGCCAAGUCGGUUUACGGCGCAAGACUUUAAUUUAUCACUACGAAAUCUUGAGAUCGGGCGUUCGACUCGCCCCCGGGAGAUUUUUUCCUCGAGCAA [U17C A24C] the figure was 0.276; with CUCUCGGUAGCCAAGUAGGUUUAAGGCGCAAGACUUUAAUUUAUCACUACGAAAUCUUGACAUCGGGCGUUCGACUCGCCCCCGGGAGAUUUUUUCCUCGAGCAA [U17A G61C], 0.665; with CUCUCGGUAGCCAAGUAGGUUUAAGGCGCAAGACUUUAAUUUAUCACUACGAAAUCUUGAAAUCGGGCGUUCGACUCGCCCCCGGGAGAUUUUUUCCUCGAGCAA [U17A G61A], 0.83.
With CUCUCGGUAGCCAAGUAGGUUUAAGUCGCAAGACUUUAAUUUAUCACUACGAAAUCUUGAGAUCGGGCGUUCGACUCGCCCCCGGGAGUUUUUUUCCUCGAGCAA [U17A G26U A89U] the figure was not above 0.026.
CUCUCGGUAGCCAAGUAGGUUUAAGGCGCAAGACUUUAAUUUAUCACUACGAAAUCUUGAGAUCGGGCGUUCGACUCGCCCCCGGGGGAUUUUUUCCUCGAGCAA [U17A A87G]: the nonsense suppression is 1.19.
Next, CUCUCGGUAGCCAAGUAGGUCUAAGGCGCAAGACUUUAAUUUAUCACUACGAAAUCUUGAGAUCGGGCGUUCGACUCGCCCCCGAGAGAUUUUUUCCUCGAGCAA [U17A U21C G85A]: 1.06.
On to CUCUCGGUAGCCAAGUAGGUAUAAGGCGCAAGACUUUAAUUUAUCACUACGAAAUCUUGAGAUCGGGCGUUCGACUCGCCCCCGGGAGAUUUUUUCCUCGAGCAA [U17A U21A], for which the nonsense suppression stood at 0.966.
On to CUCUCGGUAGCCAAGUAGGUUUAAGGCGUAAGACUUUAAUUUAUCACUACGAAAUCUUGAGAUCGGGCGUUCGACUCGCCCCCGGGAGAUUUUUUCCUCGAGCAA [U17A C29U], for which the nonsense suppression is 1.15.
With CUCUCGGUAGCCAAGUAGGUUUAAGGCGCAAGACUUUAAUUUAUCACUACGAAAUCUUGAGAUCGGGCGGUCGACUCGCCCCCGGGAGAUUUUUUCCUCGAGCAA [U17A U70G] the figure was not above 0.026; with CUCUCGGUAGCCAAGUAGGUUUAAGGCGCAAGACUUUAAUUUAUCACUACGAAAUCUUGAGAUCGGGCGUUCGACCCGCCCCCGGGAGAUUUUUUCCUCGAGCAA [U17A U76C], 1.06; with CUCUCGGUAGCCAAGUAGGGUUAAGGCGCAAAACUUUAAUUUAUCACUACGAAAUCUUGAAAUCGGGCGUUCGACUCGCUCCCGGGAGAUUUUUUCCUCGAGCAA [U17A U20G G32A G61A C80U], not above 0.026.
Next, CUCUCGGUAGCCAAGUAGGUUUAAGGCGCAAGACUUUAAUUUAUCACUACGAAAUCUUGAGAUCGGGCGUUCGACUCUCCCCCGGGAGAUUUUUUCCUCGAGCAA [U17A G78U]: 0.186; CUCUCGGUAGCCAAGUAGGUUUAAGGCGCAAGACUUUAAUUUAUCACUACGAAAUCUUGAGAUCGGGCGUUCGACUCACCCCCGGGAGAUUUUUUCCUCGAGCAA [U17A G78A]: 0.449; CUCUCGGUAGCCAAGUAGGUUUAAGGCGCAACACUUUAAUUUAUCACUACGAAAUCUUGAGAUCGGGCGUGCGACUCGCCCCCGGGAGAUUUUUUCCUCGAGCAA [U17A G32C U71G]: 0.0947.
With CUCUCGGUAGCCAAGUAGGUUUAACGCGCAAGACUUUAAUUUAUCACUACGAAAUCUUGAGAUCGGGCGUUCGACUCGCCCCCGGGAGAUUUUUUCCUCGAGCAA [U17A G25C], the nonsense suppression amounted to 0.068.
For the variant CUCUCGGUAGCCAAGUAGGUUUAAGGCGCAAGACUUUAAUUUAUCACUACGAAGUCUUGAGAUCGGGCGUUCGACUCGCCCCCGUGAGAUUUUUUCCUCGAGCAA [U17A A54G G85U], the nonsense suppression was not above 0.026.
Next, CUCUCGGUAGCCAAGUAGGUUUAAGGCACAAGACUUUAAUUUAUCACUACGAAAUCUUGAGAUCGGGCGUUCGACUCGCCCCCGAGAGAUUUUUUCCUCGAGCAA [U17A G28A G85A]: 1.02; CUCUCGGUAGCCAAGUAGGUUUAAGGCGCAAGGCUUUAAUUUAUCACUACGAAAUCUUGAGAUCGGGCGUUCGACUCGCCCCCGGGAGAUUUUUUCCUCGAGCAA [U17A A33G]: 0.104; CUCUCGGUAGCCAAGUAGGUUUAAGGCGCAAGACUUUAAUUUAUCACUACGAAAUCUUGAGAACGGGCGUUCGACCCGCCCCCGGGAGAUUUUUUCCUCGAGCAA [U17A U63A U76C]: 0.155.
Take CUCUCGGUAGCCAAGUAGGUUUAAGGCGCAAGACUUUAAUUUAUCACUACGAAAUCUUGAGAUCGGGCGUUCGACUCGACCCCGGGAGAUUUUUUCCUCGAGCAA [U17A C79A]: the nonsense suppression was not above 0.026.
Next, CUCUCGGUAGCCAAGUCGGUUUAAGGCGCAAGACUUUAAUUUAUCACUACGAAAUCUUGAGAUCGGGCGUUCGACUCGCCCCCGGGAGAUUUUUUCCUCGAGCAA [U17C]: 1.05; CUCUCGGUAGCCAAGUAGGUUUAAGGCGCAAGAUUUUAAUUUAUCACUACGAAAUCUUGAGAUCGGGCGUUCGUCUCGCCCCCGGGAGAUUUUUUCCUCGAGCAA [U17A C34U A74U]: not above 0.026; CUCUCGGUAGCCAAGUAGGUUUAAGGCUCACGACUUUAAUUUAUCACUACGAAAUCUUGAGAUCGGGCGUUCGACUCGCGCCCCGAAGAUUUUUUCCUCGAGCAA [U17A G28U A31C C80G G84C G86A]: not above 0.026.
Consider CUCUCGGUAGCCAAGUAGGUUUAAGGCGCAAGACUUUAAUUUAUCACUACGAAAUCUUGCGAUCGGGCGUUCGACUCGCCCCCGGGAGAUUUUUUCCUCGAGCAA [U17A A60C], for which the nonsense suppression came to 0.19.
